The source of these data is the EternaBench riboswitch data.

For this data set, the system named is MS2 coat protein. Description: apparent Kd, MS2 coat protein; higher = weaker binding; RNA-MaP array. Summed up: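 Designed RNAs were produced on an Illumina sequencing chip by transcription of sequenced DNA templates. Binding to fluorescently labeled MS2 coat protein (1.5 nM to 3 μM) was measured at room temperature with or without input ligand. The apparent Kd is the median of per-cluster binding-curve fits. Designs were excluded when measured on fewer than 10 clusters.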

Where [1] appears, read: designed as: ON switch for flavin mononucleotide, no ligand.
The mark [2] stands for this setting: ligand present: flavin mononucleotide, designed as: ON switch for flavin mononucleotide.
Setting [3] is: designed as: OFF switch for flavin mononucleotide, no ligand.
Setting [4] is: ligand present: flavin mononucleotide, designed as: OFF switch for flavin mononucleotide.

For “GUGAUACUUGGAGGAUAUGCUUUCACCUGGUACUCUAUUACAGUGACAUGAGGAUCACCCAUGUAGCAGAAGGCCAGUCAUCGA”, the “apparent Kd” value by setting is: under setting [1], 18.8 nM; under setting [2], 9.73 nM.
Regarding “CUACUCAUAGGAUAUGAAGCCCGAGACAUGAGGAUCACCCAUGUAUGAUCUACUGUGCGCUCAGAAGGAUGCAGUA”, the “apparent Kd” value under setting [3] is 23.9 nM and the “apparent Kd” value under setting [4] was 13.4 nM.
Consider “UCAGUUCAAGGAUAUACAUGAGGAUCACCCAUGUACCGCAAUGUAGAAAAGUGACGUAGUAGAAGGUGAAACGA”, for which the “apparent Kd” value reads like this: under setting [3], 23.6 nM; under setting [4], 21 nM.
The matching figures for “AGAGCGAAUCUAACAUGAGGAUCACCCAUGUGUUAUGUUCACGAGGAUAUGUAGUCACUUAGGCGACAGAAGGCGUUCCAAGUA”: 29.3 nM and 22 nM.
In the same order, the values of “GUAAAACGGAAGAAGGCGCGGAGUACAGGGUAAAAUCAGGUCACAUGAGGAUCACCCAUGUGGAGCGAGGAUAUUCAUAAGGUA” are 24.7 nM and 63.2 nM.
“AAUUUUAUGAAAGGAUAUGUGUGCUGGUCCAUCACAGAAGGUUCAAGGAGAUGGAUAUAACGACAUGAGGAUCACCCAUGUGCU”: the “apparent Kd” value is, setting by setting: under setting [1], 32 nM; under setting [2], 22.1 nM.
Take “UGUUUGGCUUCCUUUACAUGAGGAUCACCCAUGUUAUGUAAUUAGGAUAUCCAUGUGAGAUGGUUGGAGAAGGAAUGCAUGACG”: the “apparent Kd” value under setting [3] is 27 nM and the “apparent Kd” value under setting [4] worked out at 33 nM.
As to “CAAGCGCAUAAGUACGCAACUACAUGAGGAUCACCCAUGUGAAGAAGGGCACAUCUAUCCCACGUGCAGGAUAUUCUCCAAUUU”, the “apparent Kd” value under setting [1] was 44.8 nM and the “apparent Kd” value under setting [2] came to 51 nM.
Take “CCUUAAGCAUAAGGAUAUAAGUUUUGACUAAGUUUAGAAGGUAUGCUUGCAAGAUCCGGCAAUAACAUGAGGAUCACCCAUGUG”: the “apparent Kd” value by setting is: under setting [3], 27.6 nM; under setting [4], 21.3 nM.
As to “UCAACACAUGAGGAUCACCCAUGUUAUACUAGGGUAGGAUAUGACGUAGUGAAGUGCUCUUCAGAAGGACCAUGGG”, the “apparent Kd” value runs as follows: under setting [1], 64.7 nM; under setting [2], 30.1 nM.
Consider “AGUAACGGAACAUGAGGAUCACCCAUGUCAAAAGAUAAGACAAAGGAUAUCAGAUAAAGACCAAAUGAGAAGGUUGGAAGACAA”, for which the “apparent Kd” value is, setting by setting: under setting [1], 43 nM; under setting [2], 31.4 nM.
Take “UCACAACUAGGAUAUUUAGUGCUAUACAUGAGGAUCACCCAUGUCGUGUGCACUAGUACGAAAGAAGGAGUUAUCG”: the “apparent Kd” value is, setting by setting: under setting [3], 5.09 nM; under setting [4], 5.21 nM.
The matching figures for “CUGGUUGUCAAAGGAUAUAAACGAUCACAUGAGGAUCACCCAUGUCUCCCUAUGUUAAUAAGCGCUUAGAAGGUUGAGCCAGCC”: 31.3 nM and 34.4 nM.
For “GGGAAACUCUACACUCACAACACAUGAGGAUCACCCAUGUUAAGAAGGUUCAGAACGGGCAAUCGAAAGGAUAUUAGGAUGGCU”, the “apparent Kd” value runs as follows: under setting [3], 10.7 nM; under setting [4], 10.2 nM.
“AUCAAUCUAGGAUAUACAUGAGGAUCACCCAUGUCUUCAACCAAGGGCUCCACGACCUGUAGAAGGAGACAAAA”: the “apparent Kd” value was found to be 27 nM under setting [3] and 22 nM under setting [4].
Turning to “GGGCGACAUGAGGAUCACCCAUGUGUCGAUACCAGUAUGAAUUUCUACCCUUGGCAGCGACGACACGGUUAUUUGUGCACUUCGA”, the “apparent Kd” value reads like this: (designed as: ON switch for theophylline, no ligand) 81.8 nM; (ligand present: theophylline, designed as: ON switch for theophylline) 200 nM.
For “AGUAAAAGAGGAUAUACAUGAGGAUCACCCAUGUUGGCGCAGACAAUCGAUGCAUCGAGUAGAAGGCUUUCAAU”, the “apparent Kd” value came to 21.3 nM under setting [3] and 17.1 nM under setting [4].
Take “UCCUCGUAUUAAGGAUAUAGAAAAGUCACAUGAGGAUCACCCAUGUCUAAGGACGCACUAUGAGUCUAGAAGGUAAUCCGGAAU”: the “apparent Kd” value worked out at 78.9 nM under setting [1] and 65.5 nM under setting [2].
Consider “CUUUACUGAGGAUAUACGCAGAUCUAGAUAUCGUAAUACGAACAUGAGGAUCACCCAUGUAGAAGGCAGGCCGA”, for which the “apparent Kd” value was 12.4 nM under setting [3] and 24.1 nM under setting [4].
The matching figures for “GUCCACGUCCAAGGAUAUAAUACGAUACAUGAGGAUCACCCAUGUAAGGAGUGUAGAGUACGAUGUUAGAAGGUGGCAUUGCAG”: 11.9 nM and 11.1 nM.

Usually apparent Kd stands for the concentration giving half-maximal binding under the conditions of the assay.
